Screens deposited in PubChem BioAssay by several laboratories.
Runt-CBFb FRET: inhibitors of human RUNX1 Runt domain binding to CBFb; Q01196+Q13951; Cerulean-Runt/Venus-CBFb FRET ratio 530/480, 1 h; inhibition, % at 20 µM; 220,000 tested, 0.46% active; AID 1496;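 active = inhibition over about 50% at 20 µM in the single-dose screen, limit read from the data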
Target sequence (Q01196 whole entry, looked up, the tested form may be a part): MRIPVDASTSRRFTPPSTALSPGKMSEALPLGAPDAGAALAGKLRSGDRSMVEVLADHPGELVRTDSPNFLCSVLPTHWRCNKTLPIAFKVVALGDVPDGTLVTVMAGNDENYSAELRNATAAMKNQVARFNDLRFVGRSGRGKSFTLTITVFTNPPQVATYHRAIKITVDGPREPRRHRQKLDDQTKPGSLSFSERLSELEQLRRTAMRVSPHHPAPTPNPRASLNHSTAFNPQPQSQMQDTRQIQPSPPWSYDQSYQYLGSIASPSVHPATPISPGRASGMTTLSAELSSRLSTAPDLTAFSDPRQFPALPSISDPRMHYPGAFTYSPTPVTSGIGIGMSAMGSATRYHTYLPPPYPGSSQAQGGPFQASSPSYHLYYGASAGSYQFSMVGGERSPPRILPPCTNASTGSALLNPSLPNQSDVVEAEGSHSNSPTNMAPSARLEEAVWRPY
Target sequence (Q13951 whole entry, looked up, the tested form may be a part): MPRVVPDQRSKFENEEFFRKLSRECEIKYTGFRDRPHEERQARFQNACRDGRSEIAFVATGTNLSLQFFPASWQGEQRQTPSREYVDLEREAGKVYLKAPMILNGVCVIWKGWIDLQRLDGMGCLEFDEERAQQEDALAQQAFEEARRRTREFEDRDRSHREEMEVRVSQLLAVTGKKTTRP
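Buffer or medium: Tris pH 7.5 buffer with BSA. Assay system: Cerulean-labeled Runt domain protein. Amount: each fluorescent fusion protein 100 nM. Read-out basis: loss of energy transfer signal. Incubation: 1 h compound exposure, room temperature. Probe or stimulus: Venus-CBFb binding partner, 100 nM. Detection: FRET, excitation 422 nm, emission at 530 and 480 nm.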
Hck-Nef inh: human Hck-Nef kinase inhibition; P08631; Recombinant Hck-YEEI plus Nef, Z-Lyte FRET kinase assay; inhibition, % at 20 µM; 220,000 tested, 0.68% active; AID 463187;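 active = Hck-Nef kinase inhibition above about 50%, limit read from the data; inactive = inhibition below that limit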
Runt-SMMHC FRET: inhibitors of human RUNX1 Runt domain binding to CBFb-SMMHC; Q01196+Q13951; Cerulean-Runt/Venus-CBFb-SMMHC FRET ratio 530/480, 1 h; inhibition, % at 20 µM; 220,000 tested, 0.74% active;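 active = mean inhibition across duplicate retests at 20 µM reaching about 50%, limit read from the data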;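 note: inhibitors lower the FRET ratio by blocking Runt binding to CBFb-SMMHC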
TNF necrop inh: TNF-alpha cell death inhibition in Jurkat FADD-/- cells. Jurkat FADD-/- TNF necroptosis rescue, ATP luminescence, 24 h; 0 = TNF only, 100 = no-TNF cells. activation (protection from cell death), % at 10 µM. 220,000 tested, 0.068% active. AID 463075;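 active = activation, meaning protection from cell death, of at least 50% relative to plate controls; inactive = activation below 50%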;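 note: necroptosis triggered by 40 ng/mL TNF-alpha added together with compound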
zVAD death inh: L929 zVAD cell death inhibition; L929 zVAD necroptosis rescue, ATP luminescence, 24 h; with zVAD 60 µM; viability rescue, % at 10 µM; 220,000 tested, 0.38% active; AID 1377;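 active = activation, scaled between plate controls, above about 75%, limit read from the data; inactive = activation under that limit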
RanGTP-Imp inh: inhibitors of RanGTP-importin-beta interaction, primary screen, biochemical, FRET, CFP-Ran, YFP-importin-beta, homogeneous | cell-free CFP-Ran/YFP-importin-beta FRET ratio | inhibition, % (concentration not given with the values) | AID 2216 | 300,000 tested, 1.1% active;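 active = more than half of the replicate wells show a fall in the fluorescence ratio signal beyond about 16%, limit read from the data, passing the limit was not always enough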
A number is an active result; i = inactive; ? = inconclusive; nt = not tested or not shown. In the library only some 2.1% were active in any assay of this set; here they are far more common.

SMILES	Runt-CBFb FRET	Hck-Nef inh	Runt-SMMHC FRET	TNF necrop inh	zVAD death inh	RanGTP-Imp inh
CCN1C(=O)CC(C(=O)OC)=C1C	i	i	i	i	i	i
COc1ccc(C2C(C#N)=C(N)Oc3cc(O)ccc32)cc1Cl (stereo unspecified)	nt	nt	nt	nt	nt	59.1
CCC1(c2ccccc2)NC(=O)N(CC(=O)N(C)CC(=O)Nc2ccc(F)c(F)c2F)C1=O (stereo unspecified)	nt	nt	nt	nt	nt	i
Cc1ccc(N/C=C(\C#N)S(=O)(=O)c2ccccc2)cc1	i	i	i	i	i	?
Cc1ccc(-c2ccc(CCC(=O)O)n2NC(=O)c2cccs2)cc1	i	i	63	i	i	i
COc1ccc(CCn2c(N)c(C(=O)NCc3ccco3)c3nc4ccccc4nc32)cc1OC	i	i	i	i	i	39.1
COc1ccc(NC2CCCN(C(=O)c3cn(C)c4ccccc34)C2)cc1 (stereo unspecified)	nt	nt	nt	nt	nt	i
CC1(c2nnc(-c3cccc(Cl)c3)o2)CC(c2ccc(OC(F)(F)F)cc2)=NO1 (stereo unspecified)	nt	nt	nt	nt	nt	i
Cc1ccc(-c2cc(C(=O)N/N=C/c3cccnc3)n[nH]2)o1	i	i	i	i	i	i
Oc1ccc(CCNc2c3ccccc3nc3ccccc23)cc1O	nt	nt	nt	nt	nt	103.3
O=[N+]([O-])c1cccc(-c2cn3nc(-c4ccccc4)c(-c4ccccc4)nc3n2)c1	i	i	i	i	i	70
COC(=O)Cn1c(=O)c(C(=O)CCl)c(N)n(Cc2ccccc2)c1=O	i	i	i	i	i	i
Cc1nn(C)cc1C1C(C#N)=C(N)N(c2cccnc2)C2=C1C(=O)CCC2 (stereo unspecified)	i	i	i	i	i	i
COc1ccc(OC)c(C2C(C#N)=C(N)Oc3cc(C)[nH]c(=O)c32)c1 (stereo unspecified)	i	i	i	i	i	i
S=c1[nH]nc(-c2ccccn2)n1/N=C/c1ccc(-c2ccccc2Cl)o1	i	76	i	i	i	i
CCCCn1nc(NC(=O)COC)c2cc3cc(OC)ccc3nc21	nt	nt	nt	nt	nt	99
CCC(CC)CN1CCN=C1N(C)C	nt	nt	nt	nt	nt	i
CC(C)CN(C(=O)c1cc(=O)[nH]c2ccccc12)c1c(N)n(Cc2ccccc2)c(=O)[nH]c1=O	nt	nt	nt	nt	nt	i
CCn1nc(NC(=O)c2cccs2)c2cc3ccccc3nc21	i	i	i	i	i	39
Cn1nnnc1SCC(=O)Nc1nc(-c2ccc(F)c(F)c2)cs1	nt	nt	nt	nt	nt	i
O=c1oc2cc(O)ccc2cc1-c1nc2c(s1)CCc1ccccc1-2	i	i	82.6	i	i	nt
c1ccn2cc(-c3ccc4c(c3)OCO4)cc2c1	59	i	92	i	i	i
Cc1c(C=O)c2ccccn2c1C(=O)c1cccs1	61	i	87	i	i	i
CCCc1cc(NCCN(C)C)n2c(nc3ccccc32)c1C#N	nt	nt	nt	nt	nt	i
CCn1ncc(C2=NOC(C(=O)Nc3cnn(C45CC6CC(CC(C6)C4)C5)c3)C2)c1C (stereo unspecified)	i	i	i	i	87	i
SMILES	Runt-CBFb FRET	Hck-Nef inh	Runt-SMMHC FRET	TNF necrop inh	zVAD death inh	RanGTP-Imp inh
O=C(O)c1cn(Cc2ccccc2Cl)c2ccc(S(=O)(=O)N3CCOCC3)cc2c1=O	i	i	i	i	i	i
Cc1cccn2c(=O)c3cc(C#N)c(=N)n(CCN4CCOCC4)c3nc12	76	i	94	i	i	87
N#CC1=C(SCC(=O)Nc2ccccc2)NC(=O)CC1c1ccc(O)cc1 (stereo unspecified)	i	i	i	i	i	i
COC(=O)Cn1c2ccc(C)cc2c2nc3ccccc3nc21	nt	nt	nt	nt	nt	19.8
CC(C)C(c1nnnn1C(C)(C)C)N1CCC(Cc2ccccc2)CC1 (stereo unspecified)	i	i	i	i	nt	i
C=CCN1C(=O)N(c2ccc(F)cc2)C(=O)C1CC(=O)Nc1ccc(Cl)cc1 (stereo unspecified)	i	i	i	i	i	i
N#Cc1c(NC(=O)/C=C/C(=O)O)sc2c1CCN(Cc1ccccc1)C2	nt	nt	nt	nt	nt	141
N#C/C(=C\c1ccc(Cl)cc1)c1nc2ncccc2[nH]1	i	i	i	i	i	36
O=S(=O)(Nc1nc2ccccc2nc1N1CCc2ccccc2C1)c1ccc(Cl)cc1	i	i	i	i	i	i
CCC(C)COC(=O)C(C#N)c1nc2ccccc2nc1N1CCCCC1 (stereo unspecified)	i	i	i	i	i	23.1
O=C(O)Cn1c(=O)c2c3c(sc2n(Cc2ccccc2F)c1=O)CCCC3	nt	nt	nt	nt	nt	i
Cc1nc(/N=C(\N)N(C)C)[nH]c(=O)c1C	i	i	i	i	i	i
C/C(O)=c1/ccc2cccc3nc(C)nc1c23	i	i	nt	i	i	53.7
COC(=O)c1sccc1NC(=O)c1ccc(Cl)s1	i	i	i	i	i	i
NS(=O)(=O)c1ccc(CCNC(=O)CN2CCN(Cc3cccc4ccccc34)CC2)cc1	nt	nt	nt	nt	nt	i
COc1ccc(NC(=O)c2ccc(OC(=S)N(C)c3ccc(OC)cc3)cc2)cc1	i	i	i	68	i	i
CC(C)(C)OC(=O)NCCC(=O)Oc1ccc2ccc(=O)oc2c1	i	73	68	i	i	i
CCSC1=N/C(=C\c2ccc3c(c2)OCO3)C(=O)S1	i	i	i	i	i	i
COc1ccc(N2CCN(C(=O)CNC(=O)c3ccco3)CC2)cc1	nt	nt	nt	nt	nt	i
Fc1ccc(NC(=S)NCc2cccnc2)cc1	i	i	i	i	i	93
CCOC(=O)N1CCN(c2nc(-c3ccccc3)c3cc(C)ccc3n2)CC1	nt	nt	nt	nt	nt	18
COc1ccc2[nH]cc(/C=C/C(=O)c3ccccc3)c2c1	i	i	i	i	i	25.5
Cc1csc(Nc2ccccc2)[n+]1C	i	i	i	i	i	i
Cc1cc(NCCCO)n2c(nc3ccccc32)c1C#N	i	i	i	i	nt	56
